Source: ChEMBL document CHEMBL1129794, “Synthesis and evaluation of 2-[(5-methylbenz-1-ox-4-azin-6-yl)imino]imidazoline, a potent, peripherally acting alpha 2 adrenoceptor agonist” (J Med Chem, 1996)

Assays:
[1] = pKa value determined in the presence of the partition solvent for guanidine subunit.; type: physicochemical
Procedure, shortened: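 Potentiometric titration: compound dissolved, solution titrated to predetermined final pH; pKa measured in water and again with octanol or dodecane added before titration; log P derived from shift between aqueous pKa and pKa in presence of partition solvent.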

[2] = molecular target: T1, Adrenergic receptor alpha-1 (Homo sapiens, UniProt P35348+P25100+P35368); experiment: Compound was tested for binding affinity based on dissociation constant of Alpha-1 adrenergic receptor; type: protein assay
T1 sequence (P35348 whole entry): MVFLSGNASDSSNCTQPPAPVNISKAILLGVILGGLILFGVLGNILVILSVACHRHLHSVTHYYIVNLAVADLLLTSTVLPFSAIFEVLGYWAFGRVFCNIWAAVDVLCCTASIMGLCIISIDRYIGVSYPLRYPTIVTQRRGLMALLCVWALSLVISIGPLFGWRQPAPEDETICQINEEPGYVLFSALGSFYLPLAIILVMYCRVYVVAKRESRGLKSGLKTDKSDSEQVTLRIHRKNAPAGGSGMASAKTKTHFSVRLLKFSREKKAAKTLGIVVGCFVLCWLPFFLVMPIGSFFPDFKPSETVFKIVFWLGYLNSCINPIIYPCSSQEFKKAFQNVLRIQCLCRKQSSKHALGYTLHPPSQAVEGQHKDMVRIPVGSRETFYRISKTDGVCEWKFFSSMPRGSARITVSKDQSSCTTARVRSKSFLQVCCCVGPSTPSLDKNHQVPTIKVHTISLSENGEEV
T1 sequence (P25100 whole entry): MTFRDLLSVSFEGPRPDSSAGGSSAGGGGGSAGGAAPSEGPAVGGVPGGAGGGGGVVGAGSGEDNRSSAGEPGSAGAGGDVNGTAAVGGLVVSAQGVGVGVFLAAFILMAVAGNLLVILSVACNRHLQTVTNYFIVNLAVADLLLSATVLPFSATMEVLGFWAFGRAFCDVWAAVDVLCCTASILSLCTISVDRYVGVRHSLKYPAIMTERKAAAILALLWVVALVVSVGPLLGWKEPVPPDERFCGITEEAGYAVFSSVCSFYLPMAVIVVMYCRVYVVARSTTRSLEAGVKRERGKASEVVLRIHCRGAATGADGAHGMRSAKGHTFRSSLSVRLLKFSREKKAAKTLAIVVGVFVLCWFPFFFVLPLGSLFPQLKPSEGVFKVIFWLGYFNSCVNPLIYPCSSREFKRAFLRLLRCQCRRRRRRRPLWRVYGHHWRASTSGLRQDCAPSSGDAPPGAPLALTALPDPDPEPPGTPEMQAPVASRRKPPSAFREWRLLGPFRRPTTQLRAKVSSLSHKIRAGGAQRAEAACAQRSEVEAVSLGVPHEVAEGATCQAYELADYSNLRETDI
T1 sequence (P35368 whole entry): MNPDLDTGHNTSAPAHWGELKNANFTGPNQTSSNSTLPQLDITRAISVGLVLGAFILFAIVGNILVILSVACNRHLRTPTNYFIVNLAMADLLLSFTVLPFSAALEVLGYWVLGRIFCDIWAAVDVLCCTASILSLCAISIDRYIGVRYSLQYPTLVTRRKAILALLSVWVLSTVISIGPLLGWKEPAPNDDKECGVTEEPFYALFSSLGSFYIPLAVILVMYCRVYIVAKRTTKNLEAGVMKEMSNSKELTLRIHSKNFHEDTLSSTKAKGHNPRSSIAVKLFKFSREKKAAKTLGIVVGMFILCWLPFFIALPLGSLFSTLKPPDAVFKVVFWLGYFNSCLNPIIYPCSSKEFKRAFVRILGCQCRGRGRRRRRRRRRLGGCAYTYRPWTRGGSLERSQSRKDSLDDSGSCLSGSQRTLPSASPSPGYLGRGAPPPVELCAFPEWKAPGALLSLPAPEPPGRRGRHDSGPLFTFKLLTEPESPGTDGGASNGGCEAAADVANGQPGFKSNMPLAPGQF

[3] = molecular target: T2, Adrenergic receptor alpha-2 (Homo sapiens, UniProt P08913+P18825+P18089); experiment: Compound was tested for concentration that produced 50% contractile response relative to maximum response to norepinephrine for Alpha-2 adrenergic receptor in rabbit vas deferens; type: functional, tissue-based, Oryctolagus cuniculus; conditions: target entry is the homologue from another species
T2 sequence (P08913 whole entry): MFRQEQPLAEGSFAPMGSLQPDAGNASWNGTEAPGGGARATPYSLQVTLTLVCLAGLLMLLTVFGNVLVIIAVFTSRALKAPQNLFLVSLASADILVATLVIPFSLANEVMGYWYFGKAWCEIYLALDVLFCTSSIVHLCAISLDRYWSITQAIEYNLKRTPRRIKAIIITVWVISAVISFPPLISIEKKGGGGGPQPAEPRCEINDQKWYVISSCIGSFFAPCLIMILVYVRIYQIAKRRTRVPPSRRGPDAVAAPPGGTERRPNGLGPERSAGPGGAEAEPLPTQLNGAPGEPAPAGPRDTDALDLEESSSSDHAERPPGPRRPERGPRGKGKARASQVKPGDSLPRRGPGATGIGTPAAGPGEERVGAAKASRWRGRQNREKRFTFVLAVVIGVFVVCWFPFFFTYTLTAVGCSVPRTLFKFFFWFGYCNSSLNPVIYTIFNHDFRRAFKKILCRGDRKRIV
T2 sequence (P18825 whole entry): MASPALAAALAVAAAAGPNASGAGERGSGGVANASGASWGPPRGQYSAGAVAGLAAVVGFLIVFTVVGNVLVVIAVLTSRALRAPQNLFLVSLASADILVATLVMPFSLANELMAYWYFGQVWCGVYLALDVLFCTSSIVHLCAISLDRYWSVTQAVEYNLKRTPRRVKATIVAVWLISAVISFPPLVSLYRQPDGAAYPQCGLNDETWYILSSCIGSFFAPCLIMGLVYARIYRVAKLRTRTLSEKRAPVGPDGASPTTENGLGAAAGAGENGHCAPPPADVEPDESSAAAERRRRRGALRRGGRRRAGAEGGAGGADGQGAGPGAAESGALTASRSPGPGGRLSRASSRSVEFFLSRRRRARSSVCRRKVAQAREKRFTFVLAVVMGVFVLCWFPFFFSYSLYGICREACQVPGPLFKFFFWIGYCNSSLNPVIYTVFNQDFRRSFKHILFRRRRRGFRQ
T2 sequence (P18089 whole entry): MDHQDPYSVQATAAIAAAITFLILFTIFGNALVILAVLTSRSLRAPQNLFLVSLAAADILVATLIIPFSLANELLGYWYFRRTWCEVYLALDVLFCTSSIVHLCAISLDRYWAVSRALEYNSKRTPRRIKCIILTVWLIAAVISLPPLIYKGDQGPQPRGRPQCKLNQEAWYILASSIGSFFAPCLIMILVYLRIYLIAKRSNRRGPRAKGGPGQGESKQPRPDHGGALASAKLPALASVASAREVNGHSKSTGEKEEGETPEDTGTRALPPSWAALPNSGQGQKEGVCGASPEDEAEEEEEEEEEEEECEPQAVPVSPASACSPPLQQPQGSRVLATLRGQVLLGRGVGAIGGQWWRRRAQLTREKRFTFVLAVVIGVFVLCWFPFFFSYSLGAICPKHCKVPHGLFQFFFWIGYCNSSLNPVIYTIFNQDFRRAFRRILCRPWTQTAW

[4] = molecular target: T3, Alpha-2A adrenergic receptor (Homo sapiens, UniProt P08913); experiment: Compound was tested in vitro for binding affinity against Alpha-2A adrenergic receptor from cloned human C-10 receptor transfected into Chinese hamster ovary (CHO) cells; type: cell-based
T3 sequence (P08913 whole entry): T2 sequence (P08913 whole entry)
Procedure, shortened: (§1)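 Membrane binding using cloned receptors expressed in transfected CHO cells: alpha-2A human C-10, alpha-2B rat RNG, alpha-2C human C-2.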

[5] = molecular target: T4, Alpha-2C adrenergic receptor (Homo sapiens, UniProt P18825); experiment: Compound was tested in vitro for binding affinity against Alpha-2C adrenergic receptor from cloned human C-2 receptor transfected into Chinese hamster ovary (CHO) cells; type: cell-based; procedure, shortened: as §1
T4 sequence (P18825 whole entry): T2 sequence (P18825 whole entry)

[6] = molecular target: T5, Alpha-2B adrenergic receptor (Rattus norvegicus, UniProt P19328); experiment: Compound was tested in vitro for binding affinity against Alpha-2B adrenergic receptor from cloned rat RNG receptor transfected into Chinese hamster ovary (CHO) cells; type: cell-based; procedure, shortened: as §1
T5 sequence (P19328 whole entry): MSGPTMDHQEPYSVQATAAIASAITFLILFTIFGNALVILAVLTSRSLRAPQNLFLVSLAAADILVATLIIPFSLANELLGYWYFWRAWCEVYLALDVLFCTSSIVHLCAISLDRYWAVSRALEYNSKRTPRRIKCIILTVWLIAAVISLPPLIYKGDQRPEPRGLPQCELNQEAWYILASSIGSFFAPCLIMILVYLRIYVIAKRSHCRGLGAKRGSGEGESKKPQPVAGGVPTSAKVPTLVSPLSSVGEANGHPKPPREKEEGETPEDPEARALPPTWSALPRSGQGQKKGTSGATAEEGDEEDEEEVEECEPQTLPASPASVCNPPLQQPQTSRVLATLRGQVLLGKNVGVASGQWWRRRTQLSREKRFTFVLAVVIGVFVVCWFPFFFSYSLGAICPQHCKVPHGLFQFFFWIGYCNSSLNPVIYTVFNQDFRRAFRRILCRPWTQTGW

pKa [1]	Ki [2] [nM]	EC50 [3] [nM]	Ki [5] [nM]	SMILES	Ki [4] [nM]	Ki [6] [nM]
11.1	470	1.2		Cc1c(NC2=NCCN2)ccc2c1NCCO2		
11.3		3.5	120	Cc1c(NC2=NCCN2)ccc2c1NCCN2		
	180		30	Nc1cc(Cl)c(N=C2NCCN2)c(Cl)c1 [APRACLONIDINE]		

SMILES	pKa [1]	Ki [2] [nM]	EC50 [3] [nM]	Ki [5] [nM]	Ki [4] [nM]	Ki [6] [nM]
Cc1c(NC2=NCCN2)ccc2nccnc12	9.4		0.26	27	2	17
